Experimental data published in ChEMBL document CHEMBL1139507, “Application of phosphoramidate pronucleotide technology to abacavir leads to a significant enhancement of antiviral potency” (J Med Chem, 2005).
Where “and” joins values, the source holds several entries; their conditions need not be identical. Identical values can stand only once.

Key:
HepG2 [1] = assay: Cytostatic concentration required to inhibit Hep G2 cell proliferation; type: functional; conditions: Homo sapiens
[2] = tested on: Human immunodeficiency virus 1; assay: Effective concentration against human immunodeficiency virus type 1 in CEM cells; type: functional, organism-based; conditions: Human immunodeficiency virus 1, CCRF-CEM
Summary of the method: (§1)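 HIV-1- and HIV-2-induced cytopathicity in CEM cell cultures, scored at day 4 by microscopic examination of virus-induced giant cell formation; EC50 = concentration inhibiting cytopathicity by 50%.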

[3] = tested on: Human immunodeficiency virus 2; assay: Effective concentration against human immunodeficiency virus type 2 in MT-4 cells; type: functional, organism-based; conditions: Human immunodeficiency virus 2, MT4
[4] = tested on: Human immunodeficiency virus 2; assay: Effective concentration against human immunodeficiency virus type 2 in CEM cells; type: functional, organism-based; conditions: Human immunodeficiency virus 2, CCRF-CEM; summary of the method: as §1
CCRF-CEM = assay: Cytostatic concentration required to inhibit CEM cell proliferation; type: functional; conditions: Homo sapiens
[5] = tested on: Human immunodeficiency virus 1; assay: Effective concentration against human immunodeficiency virus type 1 in MT-4 cells; type: functional, organism-based, MT4
Hepatitis B virus [6] = assay: Effective concentration against HBV in Hep G2.2.15 cells; type: functional, organism-based, HepG2 2.2.15
Summary of the method: (§2)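 Anti-HBV activity assayed in HepG2 2.2.15 human hepatoma cells, which constitutively produce HBV; EC50 = 50% effective concentration.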

MT4 = assay: Cytostatic concentration required to inhibit MT-4 cell proliferation; type: functional, Homo sapiens
HepG2 [7] = assay: Cytostatic concentration required to inhibit Hep G2.2.15 cell proliferation; type: functional, Homo sapiens
Summary of the method: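 Growth inhibition of HepG2 2.2.15 human hepatoma cells (constitutively HBV-producing) measured; CC50 = 50% cytostatic concentration.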

Hepatitis B virus [8] = assay: Effective concentration againstHBV in Hep G2.2.15 cells; type: functional, organism-based, HepG2 2.2.15; summary of the method: as §2
[9] = Human immunodeficiency virus 1, MT4
[10] = Hepatitis B virus, HepG2 2.2.15

Row | SMILES | CC50 (HepG2 [1]) | EC50 [2] | EC50 [3] | EC50 [4] | CC50 (CCRF-CEM) | EC50 [5, 9] | EC50 (Hepatitis B virus [6]; [10]) | CC50 (MT4; Homo sapiens, MT4) | CC50 (HepG2 [7]) | EC50 (Hepatitis B virus [8]; hepg2 2.2.15) | EC50 ([5]; mt4) | CC50 (MT4) | EC50 (Hepatitis B virus [6]; hepg2 2.2.15) | EC50 (Hepatitis B virus [8]; [10])
1 | COC(=O)CNP(=O)(OC[C@@H]1C=C[C@H](n2cnc3c(NC4CC4)nc(N)nc32)C1)Oc1ccccc1 (some centres not stated) | 58 µM | 1800 nM | 5400 nM | 2000 nM | > 56 µM | 7200 nM | 1000 nM | 8.5 µM |  |  |  |  |  | 
2 | COC(=O)[C@@H](C)NP(=O)(OC[C@@H]1C=C[C@H](n2cnc3c(NC4CC4)nc(N)nc32)C1)Oc1ccccc1 (stereo in doubt; 3a) |  |  |  |  |  |  |  |  | 10 µM | 400 nM | 27 nM | 1 µM |  | 
3 | CCOC(=O)[C@@H](C)NP(=O)(OC[C@@H]1C=C[C@H](n2cnc3c(NC4CC4)nc(N)nc32)C1)Oc1ccccc1 (stereo in doubt; 6) | 18 µM | 70 nM | 210 nM | 61 nM | 12 µM |  | 350 nM |  |  |  | 200 nM | 8.6 µM |  | 
4 | CCOC(=O)[C@@H](C)NP(=O)(OC[C@@H]1C=C[C@H](n2cnc3c(NC4CC4)nc(N)nc32)C1)Oc1ccccc1 (stereo in doubt; 6b) |  |  |  |  |  |  |  |  | 35 µM |  | 140 nM | 5 µM | 270 nM | 
5 | C[C@@H](NP(=O)(OC[C@@H]1C=C[C@H](n2cnc3c(NC4CC4)nc(N)nc32)C1)Oc1ccccc1)C(=O)OC(C)(C)C (some centres not stated) | 11 µM | 3700 nM | 3400 nM | 6000 nM | 8.6 µM | 6600 nM | 5000 nM | 2.1 µM |  |  |  |  |  | 
6 | CCOC(=O)[C@@H](C)NP(=O)(OC[C@@H]1C=C[C@H](n2cnc3c(NC4CC4)nc(N)nc32)C1)Oc1ccccc1 (stereo in doubt; 6a) |  |  |  |  |  |  |  |  | 7.5 µM |  | 15.5 nM | 0.95 µM | 200 nM | 
7 | CCOC(=O)[C@@H](C)NP(=O)(OC[C@@H]1C=C[C@H](n2cnc3c(NC4CC4)nc(N)nc32)C1)Oc1ccccc1 (stereo in doubt; 6a,b) |  |  |  |  |  |  |  |  | 18 µM |  | 15.5 nM | 4.6 µM |  | 
8 | COC(=O)[C@@H](C)NP(=O)(OC[C@@H]1C=C[C@H](n2cnc3c(NC4CC4)nc(N)nc32)C1)Oc1ccccc1 (stereo in doubt; 3b) |  |  |  |  |  |  |  |  | 35 µM |  | 110 nM | 4 µM | 1500 nM | 
9 | CC(C)OC(=O)[C@@H](C)NP(=O)(OC[C@@H]1C=C[C@H](n2cnc3c(NC4CC4)nc(N)nc32)C1)Oc1ccccc1 (some centres not stated) | 17 µM | 50 nM | 260 nM | 50 nM | 13 µM | 200 nM | 550 nM | 4.6 µM |  |  |  |  |  | 
10 | COC(=O)C(C)(C)NP(=O)(OC[C@@H]1C=C[C@H](n2cnc3c(NC4CC4)nc(N)nc32)C1)Oc1ccccc1 (some centres not stated) | 5.5 µM | 67 nM | 110 nM | 64 nM | > 130 µM | 140 nM | 19 nM | 8.1 µM |  |  |  |  |  | 
11 | COC(=O)[C@H](C)NP(=O)(OC[C@@H]1C=C[C@H](n2cnc3c(NC4CC4)nc(N)nc32)C1)Oc1ccccc1 (some centres not stated) | 52 µM | 1400 nM | 4100 nM | 4500 nM | 46 µM | 3400 nM | 1300 nM | 4.5 µM |  |  |  |  |  | 
12 | COC(=O)[C@@H](C)NP(=O)(OC[C@@H]1C=C[C@H](n2cnc3c(NC4CC4)nc(N)nc32)C1)Oc1ccccc1 (stereo in doubt; 3a,b) | 17 µM | 50 nM | 260 nM | 50 nM | 13 µM |  |  |  | 17 µM |  | 200 nM and 37 nM | 4.3 µM and 4.6 µM | 550 nM | 550 nM
